Among the data in ChEMBL document CHEMBL4265978, “In search of constrained FTY720 and phytosphingosine analogs as dual acting anticancer agents targeting metabolic and epigenetic pathways” (Eur J Med Chem, 2018) are IC50, Activity and inhibition values, retold here.

The test system of experiment [1] is FL5.12. Put plainly: Cytotoxicity against mouse FL5.12 cells after 48 hrs by DAPI or propidium iodide staining-based flow cytometric analysis. The format is functional, cell-based. Conditions: FL5.12, 48 h. The procedure, abridged: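 FL5.12 (murine hematopoietic, IL-3-dependent) cells treated at 25,000/mL; viability read at 48 h by DAPI or propidium iodide dye exclusion on flow cytometry. IC50 fitted, reported with 95% confidence interval.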
For orientation: Flow cytometry measures light scatter and fluorescence of single cells or particles in a stream.

For experiment [2], the system named is FL5.12. Briefly: Downregulation of CD98 expression in mouse FL5.12 cells at 2.5 uM after 3 hrs by DAPI staining-based FACS analysis relative to control. The format is functional. The procedure, abridged: (§1)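 FL5.12 cells plated at 225-250,000/mL and treated 3 h. 150-200,000 cells stained in triplicate on ice for 30 min with PE-anti-mouse CD98, with PE rat IgG2a κ as isotype control. Read by flow cytometry, gated on viable cells (DAPI exclusion or scatter). Loss given as mean of at least 2 biological replicates.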

For experiment [3], the system named is FL5.12. Briefly: Downregulation of CD98 expression in mouse FL5.12 cells at 10 uM after 3 hrs by DAPI staining-based FACS analysis relative to control. The class given is functional. The essentials:
as §1

Experiment [4] relates to FL5.12. Put plainly: Downregulation of CD98 expression in mouse FL5.12 cells at 40 uM after 3 hrs by DAPI staining-based FACS analysis relative to control. The class given is functional. The procedure, abridged:
as §1

The test system of experiment [5] is FL5.12. Briefly: Cytotoxicity against mouse FL5.12 cells assessed as vacuole formation at 40 uM after 3 hrs by […]. The class given is functional, cell-based. The essentials:
(§2)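 FL5.12 cells treated at 200,000/mL for 3 h, then imaged at 100× by brightfield/DIC. At least 5 images per condition, at least 2 biological replicates. Two researchers scored each replicate independently: 0 no vacuoles, + some cells, ++ most cells with at least 1 vacuole, +++ all cells heavily vacuolated.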

In experiment [6] the test system is FL5.12. Put plainly: Cytotoxicity against mouse FL5.12 cells assessed as vacuole formation at 2.5 uM after 3 hrs by […]. The format is functional, cell-based. The essentials: as §2
The subject of experiment [7] is FL5.12. Briefly: Cytotoxicity against mouse FL5.12 cells assessed as vacuole formation at 10 uM after 3 hrs by […]. The class given is functional, cell-based. The essentials:
as §2

Experiment [8] deals with Histone deacetylase (Homo sapiens) (UniProt Q13547+O15379+Q9UBN7+Q92769+Q9UQL6+Q8WUI4+Q9BY41+Q96DB2+P56524+Q9UKV0+Q969S8). Put plainly: Inhibition of HDAC in human HeLa cell extract at 10 to 20 uM after 15 to 30 mins by COLOR DE LYS-based colorimetric method. The format is protein assay. The procedure, abridged: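 Recombinant HDAC1 or HeLa extract incubated with acetylated lysine substrate at 37°C for 15-30 min. Developer then added: 10-15 min at 37°C with absorbance at 405 nm (colorimetric kit), or 15 min at RT with fluorescence at ex 355/em 460 nm, corrected using ± trichostatin A.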

Active and inactive are the calls of the source. No cut-off for these calls is given here. Where only a bound is given, the exact number is not on record here.

Broadly, the IC50 is the concentration that inhibits the measured activity by half. Read a low IC50 as greater potency in that assay. In experiment [1], `CCCCCCCCc1ccc(C(=O)[C@@H]2C[C@@H](O)CN2)cc1.Cl` returned an IC50 of 28.1 µM. For the same molecule, the Activity is 2% in experiment [2], 9% in experiment [3] and 48% in experiment [4]. In addition, the outcome in experiment [5] was Active. For the same molecule, the outcome in experiment [6] was inactive.

Molecule `CC(=O)CCCCCCc1ccc([C@H]2CCN[C@@H]2CO)cc1.Cl` came in with an IC50 in experiment [1] of 15.1 µM. The Activity in experiment [2] is -15%; in experiment [3], -8%; in experiment [4] it was 23%. In addition, the outcome in experiment [5] and in experiment [7] was inactive.

With `CCCCCCCCc1ccc(C(=O)CC[C@H]2C[C@H](CO)CN2)cc1.Cl`, in experiment [1], inhibition was half-maximal at 4 µM (IC50). Further, the Activity in experiment [2] worked out at 8%; in experiment [3], 46%. In experiment [7], the outcome was Active. In experiment [6], the result was inactive.

On to `CCCCCCCCc1ccc(C(=O)[C@H]2C[C@H](OP(=O)(O)O)CN2)cc1.Cl`, for which the midpoint of inhibition in experiment [1], the IC50, lay at 12.8 µM. For the same molecule, the Activity is -9% in experiment [3] and 0% in experiment [4]. Also, the outcome in experiment [5], in experiment [7] and in experiment [6] was inactive.

Molecule `CCCCCCCCc1ccc(C(=O)[C@@H]2C[C@@H](OP(=O)(O)O)CN2)cc1.Cl` registered an IC50 in experiment [1] of 12.9 µM. Moreover, the Activity in experiment [3] is listed as 3%; in experiment [4], -8%. For the same molecule, the outcome in experiment [5], in experiment [7] and in experiment [6] was inactive.

In experiment [1], `CCCCCCCCc1ccc(CC(O)[C@H]2C[C@H](O)CN2)cc1.Cl` (some centres undefined) returned an IC50 of 1.8 µM. The figures for the Activity in experiment [2] and in experiment [3] were 9% and 62%, respectively. Moreover, in experiment [7], the outcome was Active. Also, the inhibition result in experiment [8] was “inactive”. Moreover, the outcome in experiment [6] was inactive.

As for `CCCCCCCCc1ccc(C[C@@H]2C[C@@H](O)CN2)cc1`, the midpoint of inhibition in experiment [1], the IC50, lay at 2.2 µM. Moreover, the Activity in experiment [2] is on record as 40%; in experiment [3] it was 63%. For the same molecule, the outcome in experiment [7] and in experiment [6] was Active.

As to `CCCCCCCCc1ccc(CCC(N)(CO)CO)cc1` [FINGOLIMOD], the concentration for half-maximal inhibition (IC50) in experiment [1] was found to be 2.1 µM. Besides, the Activity stood at 30% in experiment [2] and 63% in experiment [3]. Further, the outcome in experiment [7] and in experiment [6] was Active.

For `CCCCCCCCc1ccc([C@@H]2CC[C@H]3C[C@H](CO)CN32)cc1.Cl`, the IC50 in experiment [1] was 12.2 µM. The Activity in experiment [2] is on record as 0%; in experiment [3], 32%; in experiment [4] it was 68%. Further, the result in experiment [5] was Active. Moreover, the result in experiment [7] and in experiment [6] was inactive.

Take `CCCCCCCCc1ccc(CC(=O)[C@@H]2C[C@@H](OP(=O)(O)O)CN2)cc1.Cl`: half-maximal inhibition in experiment [1] (IC50) was put at 25 µM. The Activity was 3% in experiment [3] and 0% in experiment [4]. Further, the outcome in experiment [5] and in experiment [7] was inactive. Also, in experiment [8], the inhibition entry was “inactive”.

With `CCCCCCCCc1ccc([C@H]2CCN[C@@H]2CO)cc1`, the IC50 in experiment [1] was 2.1 µM. Further, the Activity is reported as 41% in experiment [2] and 66% in experiment [3]. Also, the outcome in experiment [7] and in experiment [6] was Active.

With `CCCCCCCCc1ccc(C(=O)[C@H]2C[C@H](CO)CN2)cc1.Cl`, the IC50 in experiment [1] came out at 19.6 µM. Moreover, the figures for the Activity in experiment [2], in experiment [3] and in experiment [4] were 0%, 19% and 61%, respectively. Further, the outcome in experiment [5] was Active. Also, the outcome in experiment [7] and in experiment [6] was inactive.

As to `CCCCCCCCc1ccc(C(=O)C[C@@H]2CCCN2)cc1.Cl`, in experiment [1], it took 2.5 µM to reach half-maximal inhibition (IC50). For the same molecule, the Activity in experiment [2] came out at 28%; in experiment [3], 57%. Also, the result in experiment [7] and in experiment [6] was Active.

`O=C(CCCCCCC(=O)Nc1ccccc1)NO`: the outcome in experiment [7] was Active.

In the case of `CCCCCCCCc1ccc(C(C[C@@H]2CCCN2)OC)cc1.Cl` (some centres undefined), the IC50 in experiment [1] came out at 3 µM. Moreover, the Activity in experiment [2] was determined as 16%; in experiment [3], 58%. The outcome in experiment [7] was Active. Further, the outcome in experiment [6] was inactive.

In experiment [1], `CCCCCCCCc1ccc(C(=O)C[C@@H]2C[C@@H](O)CN2)cc1.Cl` came in with an IC50 of 2.1 µM. For the same molecule, the figures for the Activity in experiment [2] and in experiment [3] were 22% and 46%, respectively. Further, the outcome in experiment [7] and in experiment [6] was Active.

In experiment [1], `CCCCCCCCc1ccc(CC(=O)[C@H]2C[C@H](O)CN2)cc1.Cl` returned an IC50 of 17.1 µM. The Activity in experiment [2] is on record as 11%; in experiment [3], 16%; in experiment [4], 54%. For the same molecule, the outcome in experiment [5] was Active. In addition, the result in experiment [7] and in experiment [6] was inactive.

Consider `Cc1nc(CCCCCCCc2ccc([C@H]3CCN[C@@H]3CO)cc2)co1.Cl`, for which, in experiment [1], the IC50 is 8.4 µM. Besides, the values for the Activity in experiment [2], in experiment [3] and in experiment [4] were 5%, 33% and 61%, respectively. The result in experiment [5] and in experiment [7] was inactive.

`CCCCCCCCc1ccc(C(=O)[C@H]2C[C@H](O)CN2)cc1.Cl` yielded an IC50 in experiment [1] of 15.3 µM. Besides, the values for the Activity in experiment [2], in experiment [3] and in experiment [4] were 12%, 51% and 41%, respectively. Further, the result in experiment [5] and in experiment [7] was Active. For the same molecule, in experiment [6], the outcome was inactive.

Regarding `CCCCCCCCc1ccc(C(=O)[C@@H]2CCCN2)cc1.Cl`, in experiment [1], the IC50 was > 40 µM. Also, the figures for the Activity in experiment [2], in experiment [3] and in experiment [4] were -21%, -4% and 33%, respectively. In experiment [5], the result was Active. Further, the result in experiment [7] and in experiment [6] was inactive.

`Cl.OC[C@H]1NCC[C@@H]1c1ccc(CCCOCc2ccccc2)cc1` gave an IC50 in experiment [1] of 10.9 µM. Moreover, the Activity in experiment [2] is 11%; in experiment [3] it was 14%; in experiment [4], 51%. Moreover, the outcome in experiment [5] and in experiment [7] was inactive.

In the case of `CCCCCCCCc1ccc(CC(=O)[C@@H]2C[C@@H](O)CN2)cc1.Cl`, the midpoint of inhibition in experiment [1], the IC50, lay at 18.6 µM. Further, the Activity in experiment [2] is reported as 13%; in experiment [3] it was 23%; in experiment [4] it was 59%. In addition, in experiment [5], the result was Active. Moreover, the result in experiment [7] and in experiment [6] was inactive.

For the molecule `Cc1nc(/C=C/CCCCCc2ccc([C@H]3CCN[C@@H]3CO)cc2)co1.Cl`, in experiment [1], the IC50 came out at 10.2 µM. In addition, the Activity came out at 5% in experiment [2], 18% in experiment [3] and 61% in experiment [4]. In addition, the outcome in experiment [5] and in experiment [7] was inactive.

In the case of `CCCCCCCCc1ccc(CC[C@@H]2CCCN2)cc1.Cl`, the IC50 in experiment [1] came to 2.8 µM. The Activity in experiment [2] is 41%; in experiment [3], 63%. In addition, the result in experiment [7] and in experiment [6] was Active.

`CCCCCCCCc1ccc(C(=O)CC[C@@H]2C[C@@H](O)CN2)cc1.Cl` gave an IC50 in experiment [1] of 2.1 µM. Besides, the Activity in experiment [2] was 15%; in experiment [3], 52%. The result in experiment [7] and in experiment [6] was Active.

In experiment [1], `CCCCCCCCc1ccc(CC(O)[C@@H]2C[C@@H](O)CN2)cc1.Cl` (some centres undefined) registered an IC50 of 3 µM. The Activity in experiment [2] is 19%; in experiment [3], 62%. Moreover, the result in experiment [7] and in experiment [6] was Active. In experiment [8], the inhibition result was “inactive”.

In experiment [1], `CCCCCCCCc1ccc(CC(=O)[C@H]2C[C@H](OP(=O)(O)O)CN2)cc1.Cl` came in with an IC50 of 25.3 µM. The Activity in experiment [3] is recorded as 5%; in experiment [4], 8%. The result in experiment [5] and in experiment [7] was inactive. Besides, the inhibition result in experiment [8] is “inactive”.
